pIC50: −log10 of the molar value. Activity calls are given as the source filed them. The calls are words filed in the database; no cut-off is given here.
How the values were obtained:
[1] = test system: SW-620; test: Antiproliferative activity in human SW620 cells assessed as cell viability after 72 hrs by MTT assay; format: functional, cell-based
Procedure, shortened: (§1)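 Each line was grown in its own medium: DMEM for HuTu-80, EMEM/NEAA for MCF-7, EMEM/F12 for SKNBE, DMEM/F12 with 5% FBS for T84, Leibovitz's for the SW lines. Cells were seeded, left 24 h, then exposed to graded concentrations for 72 h. MTT was given 2 h, absorbance read at 570 nm. IC50 is 50% absorbance inhibition versus control, from dose-response curves; mean ± SD of ≥3 independent experiments, each in triplicate.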

[2] = Antiproliferative activity in human CCD-841-CoN cells assessed as cell viability at 10 uM after 72 hrs by MTT assay; format: cell-based
Procedure, shortened: (§2)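 Normal cells (CCD841CoN in EMEM/NEAA with 10% FBS; FHs74 in DMEM with 10% FBS, EGF 30 ng/mL, insulin 10 μg/mL) were seeded and grown for 24 h at 37 °C, 5% CO2, then given compound at 10 μM. Viability was read by MTT: 2 h at 37 °C, formazan solubilized, absorbance at 570 nm.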

[3] = biological target: Tubulin (Sus scrofa, UniProt P02554+P02550); test: Inhibition of porcine brain tubulin polymerization after 30 mins by spectrophotometry
Procedure, shortened: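 Porcine brain tubulin at 2.5 mg/mL was used in 80 mM PIPES pH 6.9, 1 mM MgCl2, 2 mM EGTA, 10% glycerol, with 1 mM GTP and graded compound (0.2% DMSO vehicle). Turbidity was followed at 340 nm, 37 °C.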

[4] = test system: SW480; test: Antiproliferative activity in human SW480 cells assessed as cell viability after 72 hrs by MTT assay; format: functional, cell-based; procedure, shortened: as §1
[5] = test system: T84; test: Antiproliferative activity in human T84 cells assessed as cell viability after 72 hrs by MTT assay; format: functional, cell-based; procedure, shortened: as §1
[6] = test system: SW48; test: Antiproliferative activity in human SW48 cells assessed as cell viability after 72 hrs by MTT assay; format: functional, cell-based; procedure, shortened: as §1
[7] = test system: MCF7; test: Antiproliferative activity in human MCF7 cells assessed as cell viability after 72 hrs by MTT assay; format: functional, cell-based; procedure, shortened: as §1
[8] = Antiproliferative activity in human FHs74 cells assessed as cell viability at 10 uM after 72 hrs by MTT assay; format: cell-based; procedure, shortened: as §2
[9] = Antiproliferative activity in human HuTu 80 cells assessed as cell viability after 72 hrs by MTT assay; format: functional, cell-based, HuTu80; procedure, shortened: as §1
[10] = Antiproliferative activity in human SK-N-BE cells assessed as cell viability after 72 hrs by MTT assay; format: functional, cell-based; procedure, shortened: as §1
[11] = test system: HeLa; test: Antiproliferative activity in human HeLa cells assessed as cell viability at 10 uM after 48 hrs by MTT assay; format: functional, cell-based
Procedure, shortened: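 HeLa cells were kept in DMEM with 10% FBS at 37 °C, 5% CO2. They were seeded, left 24 h, then given 10 μM compound for 48 h. MTT was added for 2 h at 37 °C, formazan solubilized, absorbance read at 570 nm, and viability compared with control cells.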

[12] = biological target: T1, AMP-activated protein kinase, AMPK (Homo sapiens) (UniProt P54646+O43741+P54619+Q9UGJ0+Q9Y478+Q13131+Q9UGI9); test: Induction of AMPK-mediated raptor phosphorylation at ser792 residue in human […] cells at 30 nM after 24 hrs by Western blot analysis; format: cell-based
Procedure, shortened: (§3)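 HuTu-80 cells were exposed to 30 nM compound for 24 h, with 0.1% DMSO as vehicle. pT172-AMPK and pS792-Raptor were blotted from total RIPA extracts with vinculin for loading. pS15-p53 and total p53 were blotted from nuclear extracts with fibrillarin as nuclear control.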

[13] = biological target: T1, AMP-activated protein kinase, AMPK (Homo sapiens); test: Induction of AMPK-mediated p53 pser15 accumulation in human […] cells at 30 nM after 24 hrs by Western blot analysis; format: cell-based; procedure, shortened: as §3
[14] = Cell cycle arrest in human HuTu 80 cells assessed as […] at sub-G1 phase at 30 nM by propidium iodide-based flow cytometry; format: functional; conditions: HuTu80, TDE = time-dependent effect
[15] = Cell cycle arrest in human HuTu 80 cells assessed as accumulation at G2/M phase at 30 nM after 48 to 72 hrs by propidium iodide-based flow cytometry; format: functional; conditions: HuTu80
Procedure, shortened: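 HuTu-80 cells were exposed to 30 nM compound for 48 and 72 h, with 0.1% DMSO as vehicle. Cells were trypsinized, washed in PBS, fixed in 75% ethanol at 4 °C and stained with propidium iodide. DNA content was measured by flow cytometry.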

[16] = biological target: T1, AMP-activated protein kinase, AMPK (Homo sapiens); test: Induction of AMPK-mediated p53 phosphorylation at ser15 residue in human […] cells at 30 nM after 24 hrs by Western blot analysis; format: cell-based; procedure, shortened: as §3
[17] = Cell cycle arrest in human HuTu 80 cells assessed as accumulation at sub-G1 phase at 30 nM after 48 hrs by propidium iodide-based flow cytometry (reference value: 3.3 %); conditions: HuTu80
[18] = test system: HuTu 18; test: Effect on AKT phosphorylation at ser473 in insulin-stimulated human […] cells at 30 nM after 24 hrs by Western blot analysis; format: cell-based
Procedure, shortened: (§4)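 HuTu-80 cells were exposed to 30 nM compound for 24 h, with 0.1% DMSO as vehicle. They were then mock treated or stimulated with 10 μg/mL insulin for 10 min. Total RIPA extracts were probed by Western blot for pS473-Akt and total Akt, with vinculin as loading control.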

[19] = test system: HuTu80; test: Induction of apoptosis in human HuTu 80 cells assessed as PARP cleavage at 30 nM after 24 hrs by Western blot analysis
[20] = test system: HuTu 18; test: Effect on AKT phosphorylation at ser473 in human […] cells at 30 nM after 24 hrs by Western blot analysis; format: cell-based; procedure, shortened: as §4
[21] = biological target: T1, AMP-activated protein kinase, AMPK (Homo sapiens); test: Induction of AMPK phosphorylation at Thr172 residue in human […] cells at 30 nM after 24 hrs by Western blot analysis; format: cell-based; procedure, shortened: as §3
[22] = test system: HuTu80; test: Induction of apoptosis in human HuTu 80 cells assessed as caspase-3 cleavage at 30 nM after 24 hrs by Western blot analysis
[23] = Cell cycle arrest in human HuTu 80 cells assessed as […] at sub-G1 phase at 30 nM after 72 hrs by propidium iodide-based flow cytometry (reference value: 4.3 %); format: functional; parameters: scale not given: the % may be the effect or the level left; conditions: HuTu80
[24] = biological target: T1, AMP-activated protein kinase, AMPK (Homo sapiens); test: Induction of AMPK phosphorylation at Thr172 residue in human SW48 cells at 30 nM after 16 hrs by Western blot analysis; format: cell-based
Procedure, shortened: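 SW48 cells were exposed to 30 nM compound for 16 h, with 0.1% DMSO as vehicle. Total RIPA lysates (with protease and phosphatase inhibitors) were blotted for pT172-AMPK and total AMPK.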

[25] = Antiproliferative activity in human renal cancer cells; format: functional, cell-based; conditions: Cancer cell lines

COc1ccc([C@H]2[C@H](O)C(=O)N2c2cc(OC)c(OC)c(OC)c2)cc1O (stereo in doubt; (+))
pIC50 ([1]; sw-620): 8.47 | Activity [2]: Non-toxic | IC50 [3]: 1.61 µM | pIC50 ([4]; sw480): 7.90 | pIC50 ([5]; t84): 7.69 | pIC50 ([6]; sw48): 8.01 | pIC50 ([7]; mcf7): 8.35 | Activity [8]: Non-toxic | pIC50 ([9]; hutu80): 8.52 | pIC50 ([10]; sk-n-be): 8.88

COc1ccc([C@@H]2[C@H](O)C(=O)N2c2cc(OC)cc(OC)c2)cc1 (racemic)
Activity [11]: Active | pIC50 ([9]; Homo sapiens, HuTu80, 72 h): 6.90

COc1ccc([C@H]2[C@H](O)C(=O)N2c2cc(OC)c(OC)c(OC)c2)cc1O (stereo in doubt; (-))
pIC50 ([9]; hutu80): 6.23

COc1ccc([C@H]2[C@H](O)C(=O)N2c2cc(OC)cc(OC)c2)cc1 (racemic) [listing 1 of 2 here]
Activity [12]: Active | Activity [13]: Active | Activity [14]: tde | Activity [11]: Active | Activity [15]: Active | Activity [16]: Active | Activity [17]: 28.5% | Activity [18]: inactive | Activity [19]: Active | Activity [20]: inactive | Activity [21]: Active | Activity [22]: Active | Activity [23]: 35% | Activity [24]: Active

COc1ccc([C@H]2[C@H](O)C(=O)N2c2cc(OC)cc(OC)c2)cc1 (stereo in doubt; (-))
pIC50 ([9]; hutu80): 7.08

COc1ccc(/C=C\c2cc(OC)c(OC)c(OC)c2)cc1O [COMBRETASTATIN A4]
pIC50 ([1]; Homo sapiens, SW-620, 72 h): 8.82 | Activity [13]: Active | Activity [11]: Active | pIC50 ([4]; Homo sapiens, SW480, 72 h): 8.44 | Activity [17]: 24.6% | pIC50 ([5]; Homo sapiens, T84, 72 h): 7.63 | pIC50 ([6]; Homo sapiens, SW48, 72 h): 8.48 | Activity [19]: Active | Activity [22]: Active | pIC50 ([7]; Homo sapiens, MCF7, 72 h): 8.95 | Activity [23]: 34% | pIC50 ([9]; Homo sapiens, HuTu80, 72 h): 8.86 | pIC50 ([10]; Homo sapiens, SK-N-BE, 72 h): 9.24

COc1ccc(N2C(=O)[C@@H](O)[C@@H]2c2cc(OC)c(OC)c(OC)c2)cc1O (racemic)
Activity [11]: Active | pIC50 ([9]; Homo sapiens, HuTu80, 72 h): 6.39

COc1ccc([C@H]2[C@H](O)C(=O)N2c2cc(OC)cc(OC)c2)cc1 (stereo in doubt; (+))
pIC50 ([1]; sw-620): 8.07 | IC50 [3]: 1.3 µM | pIC50 ([4]; sw480): 7.78 | pIC50 ([5]; t84): 8.17 | pIC50 ([6]; sw48): 7.96 | pIC50 ([7]; mcf7): 8.40 | pIC50 ([9]; hutu80): 8.10 | pIC50 ([10]; sk-n-be): 8.95

COc1ccc([C@@H]2[C@H](O)C(=O)N2c2cc(OC)c(OC)c(OC)c2)cc1[N+](=O)[O-]
pIC50 [25]: 7.53 | pIC50 ([9]; Homo sapiens, HuTu80, 72 h): 6.28

COc1ccc([C@@H]2[C@H](O)C(=O)N2c2cc(OC)c(OC)c(OC)c2)cc1N
pIC50 ([9]; Homo sapiens, HuTu80, 72 h): 6.99

COc1ccc([C@@H]2[C@H](O)C(=O)N2c2cc(OC)c(OC)c(OC)c2)cc1O (racemic)
Activity [11]: Active | pIC50 ([9]; Homo sapiens, HuTu80, 72 h): 7.54

COc1ccc(N2C(=O)[C@@H](O)[C@H]2c2cc(OC)c(OC)c(OC)c2)cc1O (racemic)
Activity [11]: Active | pIC50 ([9]; Homo sapiens, HuTu80, 72 h): 5.59

COc1ccc([C@H]2[C@H](O)C(=O)N2c2cc(OC)cc(OC)c2)cc1 (racemic) [listing 2 of 2 here]
pIC50 ([1]; Homo sapiens, SW-620, 72 h): 8.18 | Activity [2]: Non-toxic | IC50 [3]: 3.6 µM | pIC50 ([4]; Homo sapiens, SW480, 72 h): 7.62 | pIC50 ([5]; Homo sapiens, T84, 72 h): 8.24 | pIC50 ([6]; Homo sapiens, SW48, 72 h): 7.92 | pIC50 ([7]; Homo sapiens, MCF7, 72 h): 8.28 | Activity [8]: Non-toxic | pIC50 ([9]; hutu80): 8.04 | pIC50 ([10]; sk-n-be): 8.65

COc1ccc([C@H]2[C@H](O)C(=O)N2c2cc(OC)c(OC)c(OC)c2)cc1O (racemic) [listing 1 of 2 here]
pIC50 ([1]; sw-620): 7.87 | IC50 [3]: 3.8 µM | pIC50 ([4]; Homo sapiens, SW480, 72 h): 7.65 | pIC50 ([5]; t84): 7.34 | pIC50 ([6]; Homo sapiens, SW48, 72 h): 7.82 | pIC50 ([7]; Homo sapiens, MCF7, 72 h): 8.21 | pIC50 ([9]; hutu80): 7.87 | pIC50 ([10]; sk-n-be): 8.38

COc1ccc([C@H]2[C@H](O)C(=O)N2c2cc(OC)c(OC)c(OC)c2)cc1O (racemic) [listing 2 of 2 here]
Activity [12]: Active | Activity [13]: Active | Activity [14]: tde | Activity [11]: Active | Activity [15]: Active | Activity [16]: Active | Activity [17]: 22.9% | Activity [18]: inactive | Activity [19]: Active | Activity [20]: inactive | Activity [21]: Active | Activity [22]: Active | Activity [23]: 32.7% | Activity [24]: Active
